According to ChEMBL document CHEMBL2021781, “Dual targeting of histone deacetylase and topoisomerase II with novel bifunctional inhibitors” (J Med Chem, 2012):
The source made the active and inactive calls. The rule behind the calls is not given here.

What was measured:
[1] = molecular target: T1, Histone deacetylase (Homo sapiens) (UniProt Q13547+O15379+Q9UBN7+Q92769+Q9UQL6+Q8WUI4+Q9BY41+Q96DB2+P56524+Q9UKV0+Q969S8); conditions: DU-145, 0.5 to 1 uM
[2] = molecular target: T1, Histone deacetylase (Homo sapiens); assay: Inhibition of HDAC in human DU145 cells assessed as upregulation of p21 expression at IC50 concentration after 4 hrs by Western blot analysis relative to control; type: cell-based; conditions: DU-145
How it was run: (§1)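 Lysed in RIPA with protease inhibitors, cleared 14,000 RPM at 4°C. Immunoblotted, probing acetylated versus total tubulin; p21 also checked. Near-infrared detection at 700/800 nm.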

[3] = test system: MCF7; assay: Antiproliferative activity against human MCF7 cells after 72 hrs by MTS assay; type: functional, cell-based; conditions: MCF7, 72 h
[4] = molecular target: T1, Histone deacetylase (Homo sapiens); assay: Inhibition of HDAC in human DU145 cells assessed as upregulation of p21 expression at 5 times IC50 concentration after 4 hrs by Western blot analysis relative to control; type: cell-based; conditions: DU-145
How it was run: as §1

[5] = molecular target: T2, Protein deacetylase HDAC6 (Homo sapiens) (UniProt Q9UBN7); assay: Inhibition of HDAC6-mediated tubulin acetylation in human DU145 cells at 90 nM after 4 hrs by Western blot analysis; type: cell-based; conditions: DU-145
T2 sequence (whole entry): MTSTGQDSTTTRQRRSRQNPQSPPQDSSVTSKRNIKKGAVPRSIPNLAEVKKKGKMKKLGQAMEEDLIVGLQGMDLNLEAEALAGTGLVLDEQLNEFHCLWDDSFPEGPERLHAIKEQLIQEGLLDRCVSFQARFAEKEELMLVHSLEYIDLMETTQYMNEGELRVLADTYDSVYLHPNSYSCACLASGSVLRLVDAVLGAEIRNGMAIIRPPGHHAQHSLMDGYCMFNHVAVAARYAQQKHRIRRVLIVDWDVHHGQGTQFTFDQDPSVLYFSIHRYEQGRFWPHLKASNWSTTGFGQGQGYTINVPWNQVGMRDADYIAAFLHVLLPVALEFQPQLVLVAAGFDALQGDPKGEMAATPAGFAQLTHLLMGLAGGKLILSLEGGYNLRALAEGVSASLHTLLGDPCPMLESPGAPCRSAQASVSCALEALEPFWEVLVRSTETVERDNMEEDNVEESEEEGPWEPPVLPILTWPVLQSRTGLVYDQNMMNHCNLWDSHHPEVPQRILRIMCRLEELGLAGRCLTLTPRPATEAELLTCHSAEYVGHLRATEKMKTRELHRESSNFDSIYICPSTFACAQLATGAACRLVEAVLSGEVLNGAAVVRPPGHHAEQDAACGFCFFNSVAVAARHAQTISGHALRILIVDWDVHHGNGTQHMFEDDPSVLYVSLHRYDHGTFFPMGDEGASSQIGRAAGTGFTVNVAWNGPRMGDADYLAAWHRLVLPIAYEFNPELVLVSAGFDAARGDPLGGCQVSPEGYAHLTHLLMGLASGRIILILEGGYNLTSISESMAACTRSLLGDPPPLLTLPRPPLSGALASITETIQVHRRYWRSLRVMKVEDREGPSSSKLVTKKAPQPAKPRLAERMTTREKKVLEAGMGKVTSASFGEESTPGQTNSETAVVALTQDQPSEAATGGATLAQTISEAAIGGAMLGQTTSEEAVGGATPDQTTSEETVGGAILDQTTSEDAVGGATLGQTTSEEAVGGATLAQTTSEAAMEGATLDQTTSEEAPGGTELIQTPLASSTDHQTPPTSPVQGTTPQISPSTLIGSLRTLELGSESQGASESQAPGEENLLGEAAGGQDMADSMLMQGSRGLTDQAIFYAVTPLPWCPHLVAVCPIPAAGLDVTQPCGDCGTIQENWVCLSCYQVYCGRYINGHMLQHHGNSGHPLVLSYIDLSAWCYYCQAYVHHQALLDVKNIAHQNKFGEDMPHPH
How it was run: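 DU-145 cells passaged 24 h before dosing, then treated 4 h, with no more than 0.1% DMSO including controls. Lysis in RIPA buffer with protease inhibitors, protein quantified against a BSA standard, SDS-PAGE and transfer. Blots probed with rabbit anti-tubulin and mouse anti-acetyl tubulin, read by near-infrared imaging at 700/800 nm.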

[6] = molecular target: T1, Histone deacetylase (Homo sapiens); assay: Inhibition of HDAC in human DU145 cells assessed as histone H4 acetylation after 24 hrs by Western blot analysis; type: cell-based; conditions: DU-145
How it was run: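 DU-145 cells passaged 24 h before dosing, then exposed 24 h to compound in growth medium (final DMSO 0.1%); controls received 0.1% DMSO. Lysed in RIPA with protease inhibitors at 4°C, cleared at 14,000 × g. Protein quantified against BSA, boiled, transferred to nitrocellulose. Probed for acetyl-H3, acetyl-H4 and p21waf1 with actin loading control; read by near-infrared scanning at 700/800 nm.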

[7] = molecular target: Histone deacetylase 1 (Homo sapiens, UniProt Q13547); assay: Inhibition of HDAC1 in human HeLa cell nuclear extract using Fluor de Lys as substrate after 15 mins by fluorometric analysis
Sequence of Histone deacetylase 1 (Q13547 whole entry): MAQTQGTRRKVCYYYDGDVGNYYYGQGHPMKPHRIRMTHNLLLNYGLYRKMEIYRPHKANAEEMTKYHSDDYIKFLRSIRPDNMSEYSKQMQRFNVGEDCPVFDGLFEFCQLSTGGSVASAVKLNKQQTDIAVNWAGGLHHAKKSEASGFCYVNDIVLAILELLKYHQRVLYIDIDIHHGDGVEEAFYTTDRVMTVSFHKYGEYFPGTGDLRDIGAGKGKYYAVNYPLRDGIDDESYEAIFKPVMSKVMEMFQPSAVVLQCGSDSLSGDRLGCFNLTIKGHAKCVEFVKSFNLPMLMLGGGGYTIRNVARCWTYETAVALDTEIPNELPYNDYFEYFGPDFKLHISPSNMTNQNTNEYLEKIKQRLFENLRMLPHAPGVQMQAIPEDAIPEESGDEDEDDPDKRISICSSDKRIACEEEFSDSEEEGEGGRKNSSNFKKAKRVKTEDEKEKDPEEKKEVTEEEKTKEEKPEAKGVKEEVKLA

COc1cccc2c1C(=O)c1c(O)c3c(c(O)c1C2=O)C[C@@](O)(C(C)=O)C[C@@H]3O[C@H]1C[C@H](NCc2ccc(NC(=O)CCCCCCC(=O)NO)cc2)[C@H](O)[C@H](C)O1 was tested, and the inhibition [1] was “inactive”, the Activity [2] was “inactive” and the IC50 [3] was 990 nM. For the same compound, the Activity [4] was “inactive”, the inhibition [5] was “Active” and the inhibition [6] was “Dose-dependent effect”. The IC50 [7] was 47 nM.
